Only some compounds are listed: those with a hit (about 29% of all), similar ones and a draw of the others.
Ecoli WT expand = growth inhibitors of E. coli BW25113 wild type | OD600 absorbance | growth inhibition, % at 100 µM | 98,000 tested, 0.15% active | AID 710;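 active means growth inhibition above about 50% at one test dose, limit read from the data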;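 further: growth measured after 20 h incubation at 37 °C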
CYP2C9 inh = inhibitors of human CYP2C9. CYP2C9 Supersomes, luciferin-H conversion, luminescence. AID 777. 96,000 tested, 20% active. inhibition, % at 5 µM;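 active means blocking of liver enzyme CYP2C9 beyond about 50% at 5 µM, limit read from the data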
Target sequence (P11712 whole entry, looked up): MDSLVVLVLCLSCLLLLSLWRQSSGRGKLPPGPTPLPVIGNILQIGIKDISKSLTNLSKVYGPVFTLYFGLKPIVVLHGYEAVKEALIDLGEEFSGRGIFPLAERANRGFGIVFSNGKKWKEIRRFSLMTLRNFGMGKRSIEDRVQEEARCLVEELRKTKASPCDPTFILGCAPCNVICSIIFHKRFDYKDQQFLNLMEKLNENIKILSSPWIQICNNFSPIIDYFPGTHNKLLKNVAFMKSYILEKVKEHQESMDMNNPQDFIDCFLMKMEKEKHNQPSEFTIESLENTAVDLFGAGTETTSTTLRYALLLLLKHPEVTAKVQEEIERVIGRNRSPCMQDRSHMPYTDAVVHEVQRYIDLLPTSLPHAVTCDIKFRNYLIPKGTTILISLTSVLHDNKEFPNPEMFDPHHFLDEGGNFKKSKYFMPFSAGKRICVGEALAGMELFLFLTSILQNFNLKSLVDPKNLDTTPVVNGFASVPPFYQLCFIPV
CYP2C19 activ = increases human CYP2C19 enzyme activity; recombinant CYP2C19, luciferin-H EGE luminescence; active compounds read high; 0 = fully inhibited enzyme, 1 = untreated enzyme; 96,000 tested, under 10 active; P33261; activation factor at 5 µM;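 active means activation factor of at least 2 at 5 µM in the primary screen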;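 further: 0 = wells with 2.5 mM tranylcypromine and 1 = vehicle-only wells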
CYP2C19 inhib = inhibitors of human CYP2C19. 96,000 tested, 21% active. CYP2C19 Supersomes, luciferin-H EGE luminescence, 30 min. inhibition, % at 5 µM;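 active means CYP2C19 inhibition above a set limit at 5 µM in the primary screen, cut at about 50% in these data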;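 further: plate controls were negative control wells for no effect and 2.5 mM tranylcypromine positive control for full effect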
Ecoli tolC = E. coli tolC mutant growth inhibition | E. coli BW25113 tolC mutant growth, OD615 | growth inhibition, % at 10 µM (by protocol) | 65,000 tested, 2.2% active | AID 573;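 active means growth inhibition at or above a cutoff equal to the mean over every tested compound plus 3 SD, cut at about 60% in these data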;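 further: growth measured after 20 h incubation at 37 °C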
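Test system: tolC-deleted E. coli BW25113; medium: LB with kanamycin 50 µg/mL; compound: single-point testing at 10 µM; incubation: 20 h compound exposure of bacteria at 37 °C; signal: OD at 615 nm; evaluation: growth inhibition in percent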
CYP2C9 act = increases human cytochrome P450 2C9 activity | 96,000 tested, 1.4% active | activation factor at 5 µM | recombinant CYP2C9, luciferin-H conversion, luminescence; active compounds read high; factor 1 = untreated enzyme, 0 = blocked | P11712;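 active means activation factor of 2 or more for CYP2C9 at a 5 µM dose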;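 further: 0 = sulfaphenazole-blocked wells and 1 = vehicle-only wells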
Active calls of the source: *; x = not tested or not shown.

SMILES | Ecoli WT expand | CYP2C9 inh | CYP2C19 activ | CYP2C19 inhib | Ecoli tolC | CYP2C9 act
Cc1c(NC(=O)COc2ncnc3ccccc23)c(=O)n(-c2ccccc2)n1C | 9.0 | 2.0 | 1 | -4.1 | -26.1 | 1
CCOC(=O)c1sc(NC(=O)CSc2nc(-c3ccco3)cc(C(F)(F)F)n2)c(C#N)c1C | 0.0 | 74.1* | 0.6 | 42.8 | -15.8 | 0.3
CN1CCN(c2ccccc2NC(=O)c2ccc(-c3ccc(Cl)cc3Cl)o2)CC1 | 1.0 | 47.3 | 0.7 | 27.1 | x | 0.5
CC1CCc2c(sc(N)c2C(=O)OC(C)C)C1 (stereo not given) | 11.0 | -44.0 | 0.9 | 10.0 | x | 1.4
Cc1oc(-c2ccc(Cl)cc2)nc1CN1CCCC(C(=O)N2CCc3ccccc32)C1 (stereo not given) | x | x | x | x | 11.2 | x
Cc1cccc(-c2noc(CCC(=O)NCC3CCCO3)n2)c1 (stereo not given) | 6.0 | -12.5 | 0.4 | 59.9* | x | 1.1
CCOC(=O)c1c(NS(=O)(=O)c2cccc(OC)c2)sc2c1CCC2 | 8.0 | 38.7 | 1.1 | -7.2 | 78.6* | 0.6
CC1CC(C)CN(C(=O)CSc2nnc(-c3ccc(Cl)cc3)o2)C1 (stereo not given) | 2.0 | 5.9 | 0.2 | 81.3* | 5.1 | 0.9
CN1CCN(CC#CC2(O)CCCCC2)CC1 | 2.0 | -9.8 | 1.1 | -5.9 | 5.6 | 1.1
Cc1c(OCc2ccc(C(=O)O)o2)ccc2c3c(c(=O)oc12)CCC3 | 1.0 | 16.4 | 1.1 | -7.5 | 25.7 | 0.8
COc1ccc(-c2noc(CCC(=O)NCc3cccnc3)n2)cc1 | 2.0 | 73.8* | 0.5 | 50.3* | -10.5 | 0.3
O=C1c2[nH]nc(-c3ccccc3O)c2C(c2cccc(O)c2)N1Cc1ccco1 (stereo not given) | 18.0 | 11.1 | 0.7 | 26.6 | x | 0.9
C=CCN1C(=O)/C(=C2/Sc3ccccc3N2CCCS(=O)(=O)O)SC1=S | -1.0 | 60.0* | 0.9 | 13.5 | -2.8 | 0.4
COc1cc(CNCc2cccs2)ccc1OCc1ccccc1 | 14.0 | 15.4 | 0.3 | 66.6* | x | 0.8
CCc1nnc(NC(=O)CSc2nnc(-c3cc4ccccc4cc3O)n2CC)s1 | 2.0 | 89.9* | 0.5 | 51.5* | 52.8 | 0.1
O=C(Nc1nccs1)c1ccc2nccnc2c1 | 14.0 | 22.7 | 0.9 | 8.2 | 9.9 | 0.8
CN(C)c1nc(SCc2ccc(Cl)cc2)nc2c1CCCC2 | 0.0 | 85.6* | 0.3 | 68.8* | x | 0.1
O=C(NC(=S)Nc1ccc(N2CCOCC2)c(Cl)c1)C(c1ccccc1)c1ccccc1 | -14.0 | 76.1* | 0.9 | 10.2 | x | 0.2
CCOc1ccc2[nH]c(=O)c(CN(Cc3cccnc3)C(=O)Nc3ccccc3OC)cc2c1 | -9.0 | 22.2 | 0.5 | 53.9* | -3.6 | 0.8
COc1ccc(Br)cc1/C=C/C(=O)Nc1c(C)cccc1C | -2.0 | -105.5 | 0.6 | 36.1 | x | 2.1*
CCOc1cc(N2CCOCC2)c(OCC)cc1NC(=O)c1nc2nc(C)cc(C)n2n1 | x | 35.6 | 0.9 | 10.8 | -4.9 | 0.6
CCc1ccc(S(=O)(=O)NCCc2cn3ccsc3n2)s1 | -1.0 | 48.3 | 0.3 | 68.5* | 0.0 | 0.5
CCOC(=O)C1=C(C)Nc2ncnn2C1c1c[nH]c2ccccc12 (stereo not given) | 4.0 | 59.2* | 0.2 | 81.8* | -1.9 | 0.4
COc1ccc(CNc2ccc(-c3ccccc3OC)nn2)cc1 | 9.0 | -89.2 | 0.6 | 39.8 | x | 1.9
O=C1C(NS(=O)(=O)c2cccs2)=C(N2CCN(c3cccc(Cl)c3)CC2)C(=O)c2ccccc21 | -4.0 | 77.6* | 0.5 | 51.2* | x | 0.2
SMILES | Ecoli WT expand | CYP2C9 inh | CYP2C19 activ | CYP2C19 inhib | Ecoli tolC | CYP2C9 act
O=C(CN1CCN(c2ccccn2)CC1)N1c2ccccc2Sc2ccc(C(F)(F)F)cc21 | -8.0 | 44.4 | 0.3 | 73.3* | 53.4 | 0.6
COc1ccccc1OCCc1nnc(N)s1 | 4.0 | -43.9 | 1.3 | -33.4 | x | 1.4
COc1cccc(C2/C(=C(\O)c3ccc4c(c3)OCO4)C(=O)C(=O)N2CCN(C)C)c1OC (stereo not given) | 5.0 | 8.5 | 0.8 | 20.4 | -13.2 | 0.9
Cc1cc(C)n2nc(SCN3C(=O)c4ccccc4C3=O)nc2n1 | -5.0 | -6.9 | 0.2 | 83.0* | -5.6 | 1.1
CC(C)C(c1nnnn1Cc1ccc(F)cc1)N1CCN(Cc2ccc3c(c2)OCO3)CC1 (stereo not given) | 4.0 | 72.1* | 0.1 | 86.9* | 0.0 | 0.3
COc1ccccc1C(CC(=O)Nc1nccs1)c1ccco1 (stereo not given) | -7.0 | 54.7* | 0.4 | 63.9* | 12.1 | 0.5
O=C(c1ccccn1)N(Cc1ccco1)C1(C(=O)NC2CCCC2)CCCCC1 | 7.0 | 9.7 | 1.1 | -5.3 | x | 0.9
CCN(CC)S(=O)(=O)c1ccc(NC(=O)CSc2nnc(-c3ccc(F)cc3)o2)cc1 | -29.0 | 43.6 | 0.7 | 32.4 | 5.3 | 0.6
COC(=O)c1ccc(C(=O)OC)c(NC(=O)COC(=O)C23CC4CC(CC(O)(C4)C2)C3)c1 | 0.0 | 57.5* | 0.9 | 13.1 | 0.3 | 0.4
O=C(Nc1nnc(SCc2ccccc2)s1)c1cc2c(s1)CCCC2 | -15.0 | 37.7 | 0.8 | 22.2 | x | 0.6
N#Cc1nc(COc2ccc(F)cc2)oc1N1CCCC1 | 7.0 | 28.5 | 0 | 96.1* | 21.6 | 0.7
O=C(COC(=O)Cc1cn2ccsc2n1)Nc1nc2ccccc2s1 | 7.0 | 26.4 | 0.9 | 11.6 | 3.0 | 0.7
Cc1ccc(-c2cccc(NC(=O)C3C4C=CC(C4)C3C(=O)O)c2)o1 (stereo not given) | 5.0 | 2.2 | 1 | -3.4 | x | 1
Cc1ccc(S(=O)(=O)N(C)CC(=O)Nc2ccccc2)cc1 | -3.0 | -27.4 | 0.4 | 62.8* | x | 1.3
Clc1ccc(COc2ccccn2)cc1Cl | 8.0 | 1.6 | 0.3 | 70.7* | x | 1
Cc1ccc(C2=CC(c3ccc(N(C)C)cc3)n3nnnc3N2)cc1 (stereo not given) | -7.0 | 65.0* | 0.2 | 78.1* | 9.7 | 0.3
CC1=CCC2C(=O)N(c3nc(C)cc(C)n3)C(=O)C2C1 (stereo not given) | 7.0 | 5.6 | 0.9 | 6.8 | -6.3 | 0.9
Cc1ccccc1C(=O)NC1CC(C)(C)NC(C)(C)C1 | -2.0 | x | x | x | -9.2 | x
Cc1cccc(S(=O)(=O)Nc2cccc3c2C(=O)c2ccccc2-3)c1 | -18.0 | 58.6* | 1 | -1.4 | x | 0.4
CCC(c1nnnn1Cc1ccco1)N1CCC(C(N)=O)CC1 (stereo not given) | 4.0 | -5.4 | 1 | 2.1 | 25.5 | 1.1
CC(=O)NCc1ccc2[nH]c(C)cc2c1 | 7.0 | 28.9 | 1 | -0.7 | x | 0.7
COc1ccccc1NC(=O)CN(c1ccccc1F)S(C)(=O)=O | -1.0 | 15.4 | 0.7 | 28.9 | 1.9 | 0.8
Cc1ccc(S(=O)(=O)N2CCOCC2)cc1C(=O)O | -7.0 | -0.8 | 1 | -3.4 | -8.1 | 1
CCN1CCN(C(=O)c2ccc(COc3ccc(Cl)cc3)o2)CC1 | 18.0 | 1.1 | 1 | -2.9 | x | 1

Bioassay records (PubChem)
